The text below walks through data of ChEMBL document CHEMBL4049455, “Discovery of a B-Cell Lymphoma 6 Protein-Protein Interaction Inhibitor by a Biophysics-Driven Fragment-Based Approach” (J Med Chem, 2017).

Experiment [1] concerns the target T1, B-cell lymphoma 6 protein (Homo sapiens, UniProt P41182). The experiment can be described thus: Binding affinity to recombinant RED-NHS labeled BCL6 BTB domain (unknown origin) expressed in Escherichia coli BL21 (DE3) after 10 mins by microscale thermophoresis method. (In general: In MST a laser heats a spot of the sample, and binding alters the fluorescence response.)

For experiment [2], the target named is T1, B-cell lymphoma 6 protein. In words: Binding affinity to captured wild-type human biotinylated Avi-tagged BCL6 BTB domain (5 to 129 amino acid residues) expressed in Escherichia coli BL21 (DE3) by SPR analysis. In general terms: Surface plasmon resonance follows binding to a sensor surface in real time, without labels.
For experiment [3], the system named is B-cell lymphoma 6 protein (Homo sapiens), P41182 [C8Q,C67R,C84N]. In words: Inhibition of BCoR peptide binding to human biotinylated His/Avi/SUMO/FLAG-tagged BCL6 BTB domain (5 to 129 amino acid residues) C8Q/C67R/C84N triple mutant expressed in Escherichia coli BL21 (DE3) by SPR competition assay.
For experiment [4] the test system is unchanged. In words: Binding affinity to human biotinylated His/Avi/SUMO/FLAG-tagged BCL6 BTB domain (5 to 129 amino acid residues) C8Q/C67R/C84N triple mutant expressed in Escherichia coli BL21 (DE3) by STD-NMR spectroscopy. An outline of the steps:
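STD-NMR was run on a sample of 400 μM ligand with 20 μM BCL6 BTB at 15 °C, using 32 scans. On- and off-resonance saturation was at 0.4 and 30 ppm, with 2.0 s total saturation. Binding was read as signal decrease on on-resonance irradiation.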

For experiment [5], the target named is T1, B-cell lymphoma 6 protein. The experiment can be described thus: Binding affinity to 6His-tagged human BCL6 BTB domain (7 to 128 amino acid residues) expressed in Escherichia coli Rosetta (DE3) after 1 min by fluorescence polarization assay. On the technique in general: Polarisation of emitted light reports the rotation of a fluorescent probe.
Experiment [6] addresses T1, B-cell lymphoma 6 protein. In words: Binding affinity to wild-type human biotinylated Avi-tagged BCL6 BTB domain (5 to 129 amino acid residues) expressed in Escherichia coli BL21 (DE3) using 1 % DMSO by SPR analysis. Put shortly: (§1)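 SPR (Biacore 4000) binding of BCoR peptide to immobilized wild-type or Cys-mutant BTB in running buffer containing 1%, 3% or 5% DMSO. Peptide ran from a top concentration of 100 μM in 2-fold dilutions. KD and Rmax were fitted from equilibrium response against peptide concentration.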

The target of experiment [7] is T1, B-cell lymphoma 6 protein. The experiment can be described thus: Binding affinity to wild-type human biotinylated Avi-tagged BCL6 BTB domain (5 to 129 amino acid residues) expressed in Escherichia coli BL21 (DE3) using 3 % DMSO by SPR analysis. Put shortly:
as §1

For experiment [8], the target named is T1, B-cell lymphoma 6 protein. The experiment can be described thus: Binding affinity to wild-type human biotinylated Avi-tagged BCL6 BTB domain (5 to 129 amino acid residues) expressed in Escherichia coli BL21 (DE3) using 5 % DMSO by SPR analysis. Put shortly:
as §1

Experiment [9] has as its target T1, B-cell lymphoma 6 protein. The experiment can be described thus: Binding affinity to coupled wild-type human biotinylated Avi-tagged BCL6 BTB domain (5 to 129 amino acid residues) expressed in Escherichia coli BL21 (DE3) by SPR analysis. Put shortly: (§2)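 Biacore 4000 SPR. Biotinylated BTB (mutant or wild-type) was captured, and wild-type was also amine-coupled on a separate spot, with NeutrAvidin detected as a reference spot. Responses were referenced between spots. Fragments were run from a top concentration of 1 mM in 2-fold dilutions. KD came from equilibrium response plotted against concentration, with BCoR peptide (100 μM) as the positive control.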

Experiment [10] has as its target T2, B-cell lymphoma 6 protein (Homo sapiens, UniProt P41182, C67R/C84N/C8Q). The experiment can be described thus: (§3) Binding affinity to human biotinylated Avi-tagged BCL6 BTB domain C8Q/C67R/C84N triple mutant expressed in Escherichia coli BL21 (DE3) using 3 % DMSO by SPR analysis. An outline of the steps:
as §1

The test system of experiment [11] is B-cell lymphoma 6 protein (Homo sapiens), P41182 [C8Q,C67R,C84N]. The experiment is described as §3. An outline of the steps:
as §1

For experiment [12], the target named is T2, B-cell lymphoma 6 protein. The experiment can be described thus: (§4) Binding affinity to human biotinylated Avi-tagged BCL6 BTB domain C8Q/C67R/C84N triple mutant expressed in Escherichia coli BL21 (DE3) using 5 % DMSO by SPR analysis. An outline of the steps: as §1
Experiment [13] has as its system B-cell lymphoma 6 protein (Homo sapiens), P41182 [C8Q,C67R,C84N]. The description is as §4. Put shortly: as §1
In experiment [14] the target is T2, B-cell lymphoma 6 protein. In words: (§5) Binding affinity to human biotinylated Avi-tagged BCL6 BTB domain C8Q/C67R/C84N triple mutant expressed in Escherichia coli BL21 (DE3) using 1 % DMSO by SPR analysis. An outline of the steps: as §1
Experiment [15] deals with B-cell lymphoma 6 protein (Homo sapiens), P41182 [C8Q,C67R,C84N]. The experiment is described as §5. Put shortly:
as §1

Experiment [16] concerns the target T2, B-cell lymphoma 6 protein. In words: Binding affinity to captured human biotinylated Avi-tagged BCL6 BTB domain (5 to 129 amino acid residues) C8Q/C67R/C84N triple mutant expressed in Escherichia coli BL21 (DE3) by SPR analysis. Put shortly: as §2

The source made the active and inactive calls. No cut-off for these calls is given here.

As usually defined, the Kd is the equilibrium constant for the complex coming apart.

For the compound `O=C(O)CC(C(=O)O)N1C(=O)/C(=C2/C(=O)Nc3ccc(Br)cc32)SC1=S` (stereo not drawn), the Kd in [1] worked out at 129 µM.
In the case of `Nc1nccc(Nc2ccccc2)n1`, the Kd in experiment [2] came out at 3000 µM.
In [2], `O=C1Cc2cc(Nc3ncncc3Cl)ccc2N1` yielded a Kd of 9.3 µM.
Take `Nc1ncc(F)c(Nc2ccccc2)n1`: the Kd in experiment [2] was determined as 180 µM.
Turning to `Nc1ncnc(Nc2ccccc2)n1`, the inhibition entry in [3] was “Active”. Further, the result in [4] was Active.
As for `CO[C@H]1/C=C/O[C@@]2(C)Oc3c(C)c(O)c4c(O)c(cc(O)c4c3C2=O)NC(=O)/C(C)=C\C=C\[C@H](C)[C@H](O)[C@@H](C)[C@@H](O)[C@@H](C)[C@H](OC(C)=O)[C@@H]1C` [RIFAMYCIN], the Kd in experiment [5] stood at 1000 µM.
Turning to Ac-RSEIISTAPSSWVVPPK-OH, the Kd in experiment [6] is 7.5 µM; in experiment [7] it was 9.3 µM; in experiment [8] it was 12 µM; in [9] it was 14 µM; in experiment [10], 21 µM; in experiment [12] it was 25 µM. Further, the Kd stood at 17 µM in [2], 17 µM in experiment [14] and 40 µM in experiment [16]. The Rmax in experiment [6] was determined as 245 RU; in [7], 242 RU; in experiment [8], 243 RU; in experiment [11], 302 RU; in experiment [13] it was 304 RU; in experiment [15], 311 RU. Besides, in experiment [2], the Activity result is “Dose-dependent effect”.
